# Reference: ChEMBL document CHEMBL1165925, “Identification of new non-carboxylic acid containing inhibitors of aldose reductase” (Bioorg Med Chem, 2010)
# Target: Aldo-keto reductase family 1 member B1 (Bos taurus, UniProt P16116)
# Experiment: Inhibition of bovine lens aldose reductase
# Outline: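 Enzyme purified from bovine lens by DE-52 ion exchange then Matrex Orange A affinity chromatography (0.93 U/mg) and kept at 4 °C in 10 mM sodium phosphate pH 7.0 with 2 mM DTT. At least five inhibitor concentrations (20–80% inhibition), each tested at least in triplicate. IC50 from one-site competition nonlinear fit; 95% CL.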
row,Structure (SMILES),IC50 [µM]
1,O=C1S/C(=C\c2ccc(OCc3ccccc3)cc2)C(=O)N1CC(O)(O)C(F)(F)F,> 9
2,O=C1S/C(=C\c2ccc(O)cc2)C(=O)N1CC(=O)C(F)(F)F,3
3,COc1cccc(/C=C2\SC(=O)N(CC(=O)C(F)(F)F)C2=O)c1,23.3
4,O=C1S/C(=C\c2ccc(OCc3ccccc3)cc2)C(=O)N1CC(=O)C(F)(F)F,> 9
5,COc1ccc(/C=C2\SC(=O)N(CC(O)(O)C(F)(F)F)C2=O)cc1,17.4
6,O=C1S/C(=C\c2cccc(O)c2)C(=O)N1CC(=O)C(F)(F)F,12.3

# Now from value to molecule:
row,IC50 [µM],Structure (SMILES)
1,8.3,O=C1S/C(=C\c2ccc(Oc3ccccc3)cc2)C(=O)N1CC(=O)C(F)(F)F
2,17.4,COc1ccc(/C=C2\SC(=O)N(CC(=O)C(F)(F)F)C2=O)cc1
3,12.3,O=C1S/C(=C\c2cccc(O)c2)C(=O)N1CC(O)(O)C(F)(F)F
4,3,O=C1S/C(=C\c2ccc(O)cc2)C(=O)N1CC(O)(O)C(F)(F)F
5,8.3,O=C1S/C(=C\c2ccc(Oc3ccccc3)cc2)C(=O)N1CC(O)(O)C(F)(F)F
6,23.3,COc1cccc(/C=C2\SC(=O)N(CC(O)(O)C(F)(F)F)C2=O)c1

# Target: Aldo-keto reductase family 1 member B1 (Bos taurus) (UniProt P16116)
# Experiment: Inhibition of bovine lens aldose reductase at 25 uM
# Outline: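 Bovine lens enzyme was purified by DE-52 and Matrex Orange A chromatography. Assay used glyceraldehyde as substrate in 0.25 M sodium phosphate pH 6.8, with 0.38 M ammonium sulfate, 0.11 mM NADPH and 0.5 mM EDTA. Inhibitor was added in DMSO, final 1% v/v. Read-out is NADPH oxidation, given as percent inhibition at a single concentration.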
row,Structure (SMILES),inhibition [%]
1,O=C1S/C(=C\c2cccc3ccccc23)C(=O)N1CC(=O)C(F)(F)F,52
2,O=C1S/C(=C\c2cccc(Oc3ccccc3)c2)C(=O)N1CC(O)(O)C(F)(F)F,64
3,O=C1S/C(=C\c2ccc(-c3ccccc3)cc2)C(=O)N1CC(O)(O)C(F)(F)F,45

# Second part, the molecule after the results:
row,inhibition [%],Structure (SMILES)
1,45,O=C1S/C(=C\c2ccc(-c3ccccc3)cc2)C(=O)N1CC(=O)C(F)(F)F
2,59,O=C1S/C(=C\c2ccc3ccccc3c2)C(=O)N1CC(=O)C(F)(F)F
3,64,O=C1S/C(=C\c2cccc(Oc3ccccc3)c2)C(=O)N1CC(=O)C(F)(F)F
4,59,O=C1S/C(=C\c2ccc3ccccc3c2)C(=O)N1CC(O)(O)C(F)(F)F
5,52,O=C1S/C(=C\c2cccc3ccccc23)C(=O)N1CC(O)(O)C(F)(F)F
